# Data reported in ChEMBL document CHEMBL4819008, “Design, synthesis, and evaluation of "dual-site"-binding diarylpyrimidines targeting both NNIBP and the NNRTI adjacent site of the HIV-1 reverse transcriptase” (Eur J Med Chem, 2021).
# pEC50: −log10 of the molar value.
# Legend:
# [1] = test system: Human immunodeficiency virus 1; assay: Antiviral activity against wild type HIV1 NL4-3 infected in human TZM-bl cells assessed as reduction in viral infection measured after 1 day by luciferase reporter gene assay based luminiscence assay; type: functional, organism-based; settings: Human immunodeficiency virus 1, NL4-3, TZM-bl, 24 h
# Method in brief: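 TZM-bl cells got a single-round infection with 800 TCID50 of NL4-3 at various compound concentrations, top concentration 100 ng/mL. Luminescence was read 1 day post-infection. EC50 is the concentration giving a 50% decrease in luciferase RLU versus control wells, determined in at least triplicate.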
# [2] = Cytotoxicity against human TZM-bl cells assessed as reduction in cell viability measured after 1 day by CytoTox-Glo assay; type: cell-based
# Method in brief: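 TZM-bl cells were cultured 1 day with various compound concentrations, in parallel with the antiviral assay, top concentration 100 ng/mL. Viable cells were measured by CytoTox-Glo. CC50 is the concentration causing a 50% reduction in cell viability.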
# [3] = Selectivity index, ratio of CC50 for human TZM-bl cells to EC50 for wild type HIV1 NL4-3 infected in human TZM-bl cells; type: toxicity, cell-based; settings: read-out: Ratio CC50/EC50
# Method in brief: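 Selectivity index is CC50/EC50, with both values from the TZM-bl assays: NL4-3 single-round luciferase infection and CytoTox-Glo viability, each over 1 day.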
# [4] = test system: Human immunodeficiency virus 1; assay: Antiviral activity against wild type HIV-1 3B infected in human MT4 cells assessed as inhibition of virus-induced cytopathic effect measured after 5 days by MTT assay; type: functional, organism-based; settings: Human immunodeficiency virus 1, 3B, MT4, 120 h
# Method in brief: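 MT-4 cells at 6 × 10^5 cells/mL were infected with virus stock at 100–300 CCID50 in the presence of serial 5-fold compound dilutions, in triplicate wells. Viability was read by MTT reduction 5 days after infection, with absorbance at 540 and 690 nm and the median OD of three wells used. EC50 is the concentration giving 50% protection from viral cytopathicity.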
# [5] = Cytotoxicity against human MT4 cells assessed as reduction in cell viability measured after 5 days by MTT assay; type: cell-based; settings: time 5 day
# Method in brief: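 Mock-infected MT-4 cells (6 × 10^5 cells/mL) were run in parallel with the infected wells, under serial 5-fold compound dilutions in triplicate. MTT viability was read after 5 days and the median OD of three wells used. CC50 is the concentration that reduced OD540 of the mock-infected cells by 50%.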
# [6] = Selectivity index, ratio of CC50 for human MT4 cells to EC50 for wild type HIV-1 3B infected in human MT4 cells; type: toxicity, cell-based; settings: read-out: Ratio CC50/EC50
# [7] = test system: Human immunodeficiency virus 1; assay: Antiviral activity against HIV-1 harboring reverse transcriptase L100I mutant infected in human MT4 cells assessed as inhibition of virus induced cytopathic effect measured after 5 days by MTT assay; type: functional, organism-based; settings: Human immunodeficiency virus 1, MT4, 120 h
# Method in brief: (§1)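 MT-4 cells, exponentially growing, resuspended at 6 × 10^5 cells/mL and infected with the mutant HIV-1 stock at 100–300 CCID50. Compounds were added as 5-fold serial dilutions, in triplicate wells, alongside mock-infected wells. After 5 days, viability was read by MTT reduction at 540 and 690 nm using the median OD of three wells. EC50 is the concentration giving 50% protection from viral cytopathogenicity.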
# [8] = test system: Human immunodeficiency virus 1; assay: Antiviral activity against HIV-1 harboring reverse transcriptase K103N mutant infected in human MT4 cells assessed as inhibition of virus induced cytopathic effect measured after 5 days by MTT assay; type: functional, organism-based; settings: Human immunodeficiency virus 1, MT4, 120 h; method in brief: as §1
# [9] = test system: Human immunodeficiency virus 1; assay: Antiviral activity against HIV-1 harboring reverse transcriptase Y181C mutant infected in human MT4 cells assessed as inhibition of virus induced cytopathic effect measured after 5 days by MTT assay; type: functional, organism-based; settings: Human immunodeficiency virus 1, MT4, 120 h; method in brief: as §1
# [10] = test system: Human immunodeficiency virus 1; assay: Antiviral activity against HIV-1 harboring reverse transcriptase Y188L mutant infected in human MT4 cells assessed as inhibition of virus induced cytopathic effect measured after 5 days by MTT assay; type: functional, organism-based; settings: Human immunodeficiency virus 1, MT4, 120 h; method in brief: as §1
# [11] = test system: Human immunodeficiency virus 1; assay: Antiviral activity against HIV-1 harboring reverse transcriptase E138K mutant infected in human MT4 cells assessed as inhibition of virus induced cytopathic effect measured after 5 days by MTT assay; type: functional, organism-based; settings: Human immunodeficiency virus 1, MT4, 120 h; method in brief: as §1
# [12] = test system: Human immunodeficiency virus 1; assay: Antiviral activity against HIV-1 harboring reverse transcriptase F227L/V106A mutant infected in human MT4 cells assessed as inhibition of virus induced cytopathic effect measured after 5 days by MTT assay; type: functional, organism-based; settings: Human immunodeficiency virus 1, MT4, 120 h; method in brief: as §1
# [13] = test system: Human immunodeficiency virus 1; assay: Antiviral activity against HIV-1 harboring reverse transcriptase RES056 mutant infected in human MT4 cells assessed as inhibition of virus induced cytopathic effect measured after 5 days by MTT assay; type: functional, organism-based; settings: Human immunodeficiency virus 1, MT4, 120 h; method in brief: as §1
# [14] = Antiviral activity against HIV-2 ROD infected in human MT4 cells assessed as protection against virus-induced cytopathic effect measured after 5 days by MTT assay; settings: Human immunodeficiency virus 2, ISOLATE ROD, MT4, 120 h
SMILES,pEC50 [1],CC50 at 24 h [2] [µM],selectivity ratio [3],pEC50 [4],CC50 at 120 h [5] [µM],selectivity ratio [6],pEC50 [7],pEC50 [8],pEC50 [9],pEC50 [10],pEC50 [11],pEC50 [12],pEC50 [13],pEC50 [14]
Cc1cc(C#N)cc(C)c1Oc1nc(Nc2ccc(C#N)cc2)ncc1/C=C/C(=O)N1CCN(C(=O)C(F)(F)F)CC1,7.86,> 0.174,> 13,,,,,,,,,,,
Cc1cc(C#N)cc(C)c1Oc1nc(Nc2ccc(C#N)cc2)ncc1/C=C/C(=O)NCCN1CCN(S(C)(=O)=O)CC1,8.38,> 0.166,> 40,8.21,5.9,955,7.10,8.06,7.31,7.00,7.68,6.60,6.09,< 5.23
Cc1cn([C@H]2C[C@H](N=[N+]=[N-])[C@@H](CO)O2)c(=O)[nH]c1=O [ZIDOVUDINE],8.12,> 6.3,> 1000,7.74,> 7.5,> 410,8.15,7.90,8.06,8.00,7.84,8.33,7.70,
Cc1cc(C#N)cc(C)c1Oc1nc(Nc2ccc(C#N)cc2)ncc1/C=C/C(=O)N1CCN(S(=O)(=O)C(F)(F)F)CC1,< 6.79,> 0.164,> 1,,,,,,,,,,,
CC(=O)N1CCN(C(=O)/C=C/c2cnc(Nc3ccc(C#N)cc3)nc2Oc2c(C)cc(C#N)cc2C)CC1,7.30,> 0.192,> 4,,,,,,,,,,,
O=C1Nc2ccc(Cl)cc2[C@@](C#CC2CC2)(C(F)(F)F)O1 [EFAVIRENZ],8.28,> 6.3,> 1210,8.60,> 6.3,> 2570,7.51,7.20,8.28,6.83,8.24,6.77,6.56,
Cc1cc(C#N)cc(C)c1Oc1nc(Nc2ccc(C#N)cc2)ncc1/C=C/C(=O)NC1CCN(S(C)(=O)=O)C1 (configuration not stated),7.83,> 0.179,> 12,,,,,,,,,,,
Cc1cc(C#N)cc(C)c1Oc1nc(Nc2ccc(C#N)cc2)ncc1/C=C/C(=O)NC1CC1,8.29,> 0.221,> 44,,,,,,,,,,,
Cc1cc(C#N)cc(C)c1Oc1nc(Nc2ccc(C#N)cc2)ncc1/C=C/C(=O)NCC1CCN(S(C)(=O)=O)C1 (configuration not stated),7.87,> 0.175,> 13,,,,,,,,,,,
Cc1cc(C#N)cc(C)c1Oc1nc(Nc2ccc(C#N)cc2)ncc1/C=C/C(=O)NCCOCCO,8.32,> 0.2,> 42,7.57,61.8,2280,6.64,7.30,6.71,6.84,7.33,6.50,5.98,< 4.21
Cc1cc(C#N)cc(C)c1Oc1nc(Nc2ccc(C#N)cc2)ncc1/C=C/C(=O)N1CCN(S(C)(=O)=O)CC1,7.86,> 0.179,> 13,,,,,,,,,,,
Cc1cc(C#N)cc(C)c1Oc1nc(Nc2ccc(C#N)cc2)ncc1/C=C/C(=O)NC1CCN(S(C)(=O)=O)CC1,7.85,> 0.175,> 12,,,,,,,,,,,
Cc1cc(C#N)cc(C)c1Oc1nc(Nc2ccc(C#N)cc2)ncc1/C=C/C(=O)N1CCOCC1,7.70,> 0.208,> 10,,,,,,,,,,,
Cc1cc(C#N)cc(C)c1Oc1nc(Nc2ccc(C#N)cc2)ncc1/C=C/C(=O)NCC1CCN(S(C)(=O)=O)CC1,7.89,> 0.171,> 13,,,,,,,,,,,
Cc1cc(C#N)cc(C)c1Oc1nc(Nc2ccc(C#N)cc2)ncc1/C=C/C(=O)NCCc1c[nH]c2ccccc12,7.09,> 0.18,> 2,,,,,,,,,,,
Cc1ccnc2c1NC(=O)c1cccnc1N2C1CC1 [NEVIRAPINE],6.55,> 15,> 53,,> 9.5,> 113,6.43,5.83,5.63,5.47,7.14,5.56,5.17,
Cc1cc(C#N)cc(C)c1Oc1nc(Nc2ccc(C#N)cc2)ncc1/C=C/C(N)=O,8.27,> 0.243,> 45,,,,,,,,,,,
CCOC(=O)/C=C/c1cnc(Nc2ccc(C#N)cc2)nc1Oc1c(C)cc(C#N)cc1C,7.73,> 0.227,> 12,,,,,,,,,,,
Cc1cc(C#N)cc(C)c1Oc1nc(Nc2ccc(C#N)cc2)nc(N)c1Br [ETRAVIRINE],8.84,> 0.229,,,> 4.6,,7.99,8.64,,7.81,,8.09,7.22,
Cc1cc(C#N)cc(C)c1Oc1nc(Nc2ccc(C#N)cc2)ncc1/C=C/C(=O)NC1CCN(C(=O)C(F)(F)F)CC1,< 6.77,> 0.17,> 1,,,,,,,,,,,
Cc1cc(C#N)cc(C)c1Oc1nc(Nc2ccc(C#N)cc2)ncc1/C=C/C(=O)N1CCN(C=O)CC1,7.31,> 0.197,> 4,,,,,,,,,,,
Cc1cc(C#N)cc(C)c1Oc1nc(Nc2ccc(C#N)cc2)ncc1/C=C/C(=O)NC1CCN(S(=O)(=O)C(F)(F)F)CC1,< 6.80,> 0.16,> 1,,,,,,,,,,,
